Tests used:
[1] = test system: Human immunodeficiency virus 1; test: Antiviral activity against HIV-1 (HTLV-IIIB) in MT-4 cells; type: functional, organism-based; details: Human immunodeficiency virus 1, MT4
In short: (§1)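 MT-4 cells were infected with the HIV-1 strain named in the line and cultured with the test compound for 4 days. Viable cells were then counted by the MTT method. EC50 is the 50% effective antiviral concentration and CC50 the 50% cytotoxic concentration, each the mean of at least two separate experiments.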

[2] = test system: Human immunodeficiency virus 1; test: Cytotoxicity against HIV-1 (HTLV-IIIB) in MT-4 cells; type: functional; details: Human immunodeficiency virus 1, MT4; in short: as §1
MOLT-4 [3] = test: Percentage inhibition of HIV-1-induced giant cell (syncytia) formation using MOLT-4 cell at 4 uM; type: functional; details: Homo sapiens
In short: (§2)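 MOLT-4 cells (5×10^4/well) were cocultured with an equal number of chronically infected MOLT-4/HTLV-III_B cells at various compound concentrations for 24 h. Cell clusters were then broken by gentle pipetting, and giant cells were counted under the microscope.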

MOLT-4 [4] = test: Inhibition of HIV-1-induced giant cell (syncytia) formation using MOLT-4 cell; type: functional, cell-based; details: Homo sapiens; in short: as §2
MOLT-4 [5] = test: Percentage inhibition of HIV-1-induced giant cell (syncytia) formation using MOLT-4 cell at 100 uM; type: functional; details: Homo sapiens; in short: as §2
MT4 [6] = test: Cytotoxicity against HIV-1 in MT-4 cells was evaluated by using a clinical strain (HE); type: functional; details: Homo sapiens; in short: as §1
MOLT-4 [7] = test: Percentage inhibition of HIV-1-induced giant cell (syncytia) formation using MOLT-4 cell at 500 uM; type: functional; details: Homo sapiens; in short: as §2
MT4 [8] = test: Antiviral activity against HIV-1 in MT-4 cells was evaluated by using a clinical strain (HE); type: functional, cell-based; details: Homo sapiens; in short: as §1
MOLT-4 [9] = test: Percentage inhibition of HIV-1-induced giant cell (syncytia) formation using MOLT-4 cell at 0.8 uM; type: functional; details: Homo sapiens; in short: as §2
MOLT-4 [10] = test: Percentage inhibition of HIV-1-induced giant cell (syncytia) formation using MOLT-4 cell at 20 uM; type: functional; details: Homo sapiens; in short: as §2
[11] = test system: Human immunodeficiency virus 1; test: Antiviral concentration against HIV-1 (HTLV-IIIB) in peripheral blood lymphocytes; type: functional, organism-based
[12] = test system: Human immunodeficiency virus 1; test: Cytotoxic concentration against HIV-1 (HTLV-IIIB) in peripheral blood lymphocytes; type: functional

SMILES	EC50 [1] [µM]	CC50 [2] [µM]	further results
O=C(O)c1cc(NS(=O)(=O)c2ccc(-c3ccc(S(=O)(=O)Nc4cc(C(=O)O)c(O)c(S(=O)(=O)O)c4)cc3)cc2)cc(S(=O)(=O)O)c1O	52.5	247	inhibition at 4 µM (MOLT-4 [3]): 0%; IC50 (MOLT-4 [4]): 37 µM; inhibition at 100 µM (MOLT-4 [5]): 94%; CC50 (MT4 [6]): > 100 µM; inhibition at 500 µM (MOLT-4 [7]): 100%; EC50 (MT4 [8]): 7.5 µM; inhibition at 0.8 µM (MOLT-4 [9]): 3%; inhibition at 20 µM (MOLT-4 [10]): 22%
O=S(=O)(O)c1ccc2cc(OS(=O)(=O)c3ccc(-c4ccc(S(=O)(=O)Oc5cc6ccc(S(=O)(=O)O)cc6cc5S(=O)(=O)O)cc4)cc3)c(S(=O)(=O)O)cc2c1	43	> 500	
O=C(CCCCCC(=O)Nc1ccc(S(=O)(=O)O)c2cccc(S(=O)(=O)O)c12)Nc1ccc(S(=O)(=O)O)c2cccc(S(=O)(=O)O)c12	143	> 500	
O=S(=O)(O)c1ccc2cc(NS(=O)(=O)c3ccc(-c4ccc(S(=O)(=O)Nc5cc6ccc(S(=O)(=O)O)cc6cc5S(=O)(=O)O)cc4)cc3)c(S(=O)(=O)O)cc2c1	41	> 500	
O=S(=O)(O)c1cc(S(=O)(=O)O)c2cc(OS(=O)(=O)c3cccc4c(S(=O)(=O)Oc5ccc6cc(S(=O)(=O)O)cc(S(=O)(=O)O)c6c5)cccc34)ccc2c1	> 168	> 500	
O=C(O)c1cc(NS(=O)(=O)c2cc(S(=O)(=O)Nc3cc(C(=O)O)c(O)c(S(=O)(=O)O)c3)cc(S(=O)(=O)Nc3cc(C(=O)O)c(O)c(S(=O)(=O)O)c3)c2)cc(S(=O)(=O)O)c1O	11	> 500	
O=S(=O)(O)c1cc(S(=O)(=O)O)c2cc(OS(=O)(=O)c3ccc(-c4ccc(S(=O)(=O)Oc5ccc6cc(S(=O)(=O)O)cc(S(=O)(=O)O)c6c5)cc4)cc3)ccc2c1	40	224	
O=C(CCC(=O)Nc1ccc(S(=O)(=O)O)c2ccccc12)Nc1ccc(S(=O)(=O)O)c2ccccc12	> 500	> 500	
O=C(CCCCCCC(=O)Nc1cc(S(=O)(=O)O)cc2cc(S(=O)(=O)O)cc(O)c12)Nc1cc(S(=O)(=O)O)cc2cc(S(=O)(=O)O)cc(O)c12 [listing 1 of 2 here]	2.9	360	EC50 [11]: 1.3 µM; inhibition at 4 µM (MOLT-4 [3]): 31%; IC50 (MOLT-4 [4]): 6.4 µM; inhibition at 100 µM (MOLT-4 [5]): 100%; CC50 [12]: 20 µM; inhibition at 500 µM (MOLT-4 [7]): 100%; inhibition at 0.8 µM (MOLT-4 [9]): 6%; inhibition at 20 µM (MOLT-4 [10]): 96%
O=C(CCCCCCCCCCC(=O)Nc1cc(S(=O)(=O)O)cc2cc(S(=O)(=O)O)cc(O)c12)Nc1cc(S(=O)(=O)O)cc2cc(S(=O)(=O)O)cc(O)c12	44	430	inhibition at 4 µM (MOLT-4 [3]): 11%; IC50 (MOLT-4 [4]): 26 µM; inhibition at 100 µM (MOLT-4 [5]): 100%; CC50 (MT4 [6]): > 100 µM; inhibition at 500 µM (MOLT-4 [7]): 100%; EC50 (MT4 [8]): 12.5 µM; inhibition at 0.8 µM (MOLT-4 [9]): 0%; inhibition at 20 µM (MOLT-4 [10]): 40%
Cc1cc(C)c(S(=O)(=O)Nc2cc(C(=O)O)c(O)c(S(=O)(=O)O)c2)c(C)c1S(=O)(=O)Nc1cc(C(=O)O)c(O)c(S(=O)(=O)O)c1	57	> 500	
Nc1ccc(S(=O)(=O)O)c2cccc(S(=O)(=O)O)c12	> 500	> 500	
O=S(=O)(O)c1cc(O)c2c(NS(=O)(=O)c3ccc(-c4ccc(S(=O)(=O)Nc5cc(S(=O)(=O)O)cc6cc(S(=O)(=O)O)cc(O)c56)cc4)cc3)cc(S(=O)(=O)O)cc2c1	8.3	320	EC50 [11]: 9.2 µM; CC50 [12]: 38 µM
Nc1ccc2cc(S(=O)(=O)O)cc(S(=O)(=O)O)c2c1	> 500	> 500	
O=C(CCCCCCCCCCC(=O)Nc1ccc(S(=O)(=O)O)c2cccc(S(=O)(=O)O)c12)Nc1ccc(S(=O)(=O)O)c2cccc(S(=O)(=O)O)c12	46	> 500	
O=C(CCCCCCCCC(=O)Nc1ccc(S(=O)(=O)O)c2cccc(S(=O)(=O)O)c12)Nc1ccc(S(=O)(=O)O)c2cccc(S(=O)(=O)O)c12	66.5	> 500	
O=C(CCCCCCC(=O)Nc1ccc(S(=O)(=O)O)c2cccc(S(=O)(=O)O)c12)Nc1ccc(S(=O)(=O)O)c2cccc(S(=O)(=O)O)c12	242	> 500	

SMILES	EC50 [1] [µM]	CC50 [2] [µM]	further results
O=C(CCCCCCCCC(=O)Nc1ccc(S(=O)(=O)O)c2ccccc12)Nc1ccc(S(=O)(=O)O)c2ccccc12	> 500	> 500	
O=C(CCCCCCC(=O)Nc1ccc(S(=O)(=O)O)c2ccccc12)Nc1ccc(S(=O)(=O)O)c2ccccc12	> 500	> 500	
O=S(=O)(O)c1cc(S(=O)(=O)O)c2cc(NS(=O)(=O)c3cccc4c(S(=O)(=O)Nc5ccc6cc(S(=O)(=O)O)cc(S(=O)(=O)O)c6c5)cccc34)ccc2c1	14	> 500	
O=S(=O)(O)c1cc(S(=O)(=O)O)c2cc(NS(=O)(=O)c3ccc(-c4ccc(S(=O)(=O)Nc5ccc6cc(S(=O)(=O)O)cc(S(=O)(=O)O)c6c5)cc4)cc3)ccc2c1	29.5	> 500	inhibition at 4 µM (MOLT-4 [3]): 21%; IC50 (MOLT-4 [4]): 29 µM; inhibition at 100 µM (MOLT-4 [5]): 100%; CC50 (MT4 [6]): > 100 µM; inhibition at 500 µM (MOLT-4 [7]): 100%; EC50 (MT4 [8]): 8.1 µM; inhibition at 0.8 µM (MOLT-4 [9]): 6%; inhibition at 20 µM (MOLT-4 [10]): 34%
O=C(Nc1ccc(S(=O)(=O)O)c2cccc(S(=O)(=O)O)c12)c1ccc(C(=O)Nc2ccc(S(=O)(=O)O)c3cccc(S(=O)(=O)O)c23)cc1	> 197	> 500	
O=C(O)c1cc(NS(=O)(=O)c2cccc3c(S(=O)(=O)Nc4cc(C(=O)O)c(O)c(S(=O)(=O)O)c4)cccc23)cc(S(=O)(=O)O)c1O	52.5	> 500	
O=C(CCCCCCCCC(=O)Nc1cc(S(=O)(=O)O)cc2cc(S(=O)(=O)O)cc(O)c12)Nc1cc(S(=O)(=O)O)cc2cc(S(=O)(=O)O)cc(O)c12 [listing 1 of 2 here]	3.9	> 100	inhibition at 4 µM (MOLT-4 [3]): 30%; IC50 (MOLT-4 [4]): 29 µM; inhibition at 100 µM (MOLT-4 [5]): 100%; inhibition at 500 µM (MOLT-4 [7]): 100%; inhibition at 0.8 µM (MOLT-4 [9]): 0%; inhibition at 20 µM (MOLT-4 [10]): 35%
O=S(=O)(O)c1cccc2ccc(OS(=O)(=O)c3cccc4c(S(=O)(=O)Oc5ccc6cccc(S(=O)(=O)O)c6c5)cccc34)cc12	> 55	144	
O=S(=O)(O)c1cccc2ccc(OS(=O)(=O)c3ccc(-c4ccc(S(=O)(=O)Oc5ccc6cccc(S(=O)(=O)O)c6c5)cc4)cc3)cc12	> 100	100	
Nc1cc(S(=O)(=O)O)cc2cc(S(=O)(=O)O)cc(O)c12	> 529	> 529	
O=C(CCCCCCC(=O)Nc1cc(S(=O)(=O)O)cc2cc(S(=O)(=O)O)cc(O)c12)Nc1cc(S(=O)(=O)O)cc2cc(S(=O)(=O)O)cc(O)c12 [listing 2 of 2 here]			CC50 (MT4 [6]): > 100 µM; EC50 (MT4 [8]): 2.2 µM
O=C(CCCCCCCCC(=O)Nc1cc(S(=O)(=O)O)cc2cc(S(=O)(=O)O)cc(O)c12)Nc1cc(S(=O)(=O)O)cc2cc(S(=O)(=O)O)cc(O)c12 [listing 2 of 2 here]			CC50 (MT4 [6]): > 100 µM; EC50 (MT4 [8]): 3.9 µM
O=S(=O)(O)c1cc(S(=O)(=O)O)c2cc(O)ccc2c1	> 500	> 500	
Nc1ccc(S(=O)(=O)O)c2ccccc12	> 500	> 500	
Cc1ccc(C(=O)Nc2ccc(S(=O)(=O)O)c3cc(S(=O)(=O)O)cc(S(=O)(=O)O)c23)cc1NC(=O)c1cccc(NC(=O)Nc2cccc(C(=O)Nc3cc(C(=O)Nc4ccc(S(=O)(=O)O)c5cc(S(=O)(=O)O)cc(S(=O)(=O)O)c45)ccc3C)c2)c1 [SURAMIN HEXASODIUM]	8.2	250	
Cc1ccc(C(=O)Nc2ccc(S(=O)(=O)O)c3cc(S(=O)(=O)O)cc(S(=O)(=O)O)c23)cc1NC(=O)c1cccc(NC(=O)Nc2cccc(C(=O)Nc3cc(C(=O)Nc4ccc(S(=O)(=O)O)c5cc(S(=O)(=O)O)cc(S(=O)(=O)O)c45)ccc3C)c2)c1 [SURAMIN]			CC50 (MT4 [6]): 47 µM; EC50 (MT4 [8]): 8 µM
